Source: PubChem (several laboratories)
MT1-MMP act inh = inhibitors of human MT1-MMP activation. P50281. HT1080 RFP-PRO-GFP cells, GFP/RFP ratio fluorescence, overnight; percent of plate control window, DMSO zero. GFP/RFP ratio change, % at 20 µM. 360,000 tested, 0.061% active. AID 651647;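 active = GFP/RFP ratio change of at least 30% with cell ATP level not reduced by more than half and red fluorescence within 50% of control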
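Test system: HT1080 cells expressing an RFP-PRO-GFP fluorescent reporter construct / Compound dosing: single-point 20 µM compound, 1% DMSO / Schedule: cells overnight before dosing, compound overnight, 37 °C, 5% CO2 / Evaluation: GFP/RFP fluorescence ratio / Control set: DMSO and RFP-L50D-GFP cell wells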
GRIN3A LBD mod = modulates the human NR3A ligand-binding domain; Tm shift relative to glycine control, % at 25 µM; AID 1259313; 340,000 tested, 2.5% active; NR3A LBD differential scanning fluorimetry, Tm shift; 0% = protein alone, 100% = glycine-bound protein;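 active = melting temperature shift of at least 10% of the positive control shift, at one fixed dose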
SKN-1 block = blocks SKN-1 activity in C. elegans. inhibition, % at 21.8 µM. 360,000 tested, 0.49% active. C. elegans VP596 Pgst-4::GFP/RFP ratio, acrylamide-induced, 24 h;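 active = interference check ratio from 0.5 to 1.5 plus GFP to RFP signal ratio inhibition reaching or exceeding a fixed threshold, cut at about 30% in these data, passing the limit was not always enough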
ADAM17 inh = ADAM17 inhibition, QFRET primary screen; P78536; 370,000 tested, 0.83% active; inhibition, % at 6.95 µM; recombinant ADAM17, EDANS/DABCYL FRET peptide cleavage; AID 720648;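 active = inhibition above the mean of compounds lying between control limits plus 3 SD, set per campaign, cut at about 8.5% in these data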
MPTP inh = permeability transition pore inhibition; 360,000 tested, 1.4% active; inhibition, % at 10 µM; isolated mouse mitochondria, Ca2+ swelling absorbance, 30 min; AID 602449;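 active = inhibition of 50% or more, scaled per plate between neutral and stimulator controls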
ADAM10 inh = inhibits human ADAM10 | recombinant ADAM10, EDANS/DABCYL FRET peptide cleavage, 3 h | O14672 | inhibition, % at 7 µM | 370,000 tested, 0.62% active;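 active = inhibition above a per-campaign cutoff equal to the mean of compounds falling between control-based bounds plus 3 SD, cut at about 20% in these data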
Target sequence (O14672 214-748 limits assumed): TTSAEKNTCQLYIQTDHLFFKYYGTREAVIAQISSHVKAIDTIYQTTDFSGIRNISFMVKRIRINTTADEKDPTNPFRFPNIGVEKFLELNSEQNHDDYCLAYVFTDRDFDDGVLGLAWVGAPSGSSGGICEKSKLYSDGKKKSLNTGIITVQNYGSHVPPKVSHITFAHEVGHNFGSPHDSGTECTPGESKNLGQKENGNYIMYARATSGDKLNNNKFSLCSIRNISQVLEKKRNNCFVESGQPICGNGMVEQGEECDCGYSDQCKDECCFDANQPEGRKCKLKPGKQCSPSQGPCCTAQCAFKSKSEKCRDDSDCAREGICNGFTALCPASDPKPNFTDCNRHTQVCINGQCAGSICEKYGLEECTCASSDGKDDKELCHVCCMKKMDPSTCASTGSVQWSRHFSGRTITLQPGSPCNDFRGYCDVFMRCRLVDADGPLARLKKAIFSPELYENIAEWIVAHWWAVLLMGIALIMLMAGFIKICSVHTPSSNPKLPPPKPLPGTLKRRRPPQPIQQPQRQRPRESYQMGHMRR
Rh123 counter = Rhodamine 123 counter-screen of mitochondrial pore hits. inhibition, % at 10 µM. 5,000 tested, 78% active. shares compounds with MPTP inh. isolated mitochondria, membrane potential, Rhodamine 123 fluorescence; in the data active = inhibition above about 22%
MPTP swell DR = dose response confirmation of mitochondrial permeability transition pore inhibitors; 780 tested, 58% active; AID 651561; isolated mitochondria swelling, absorbance; IC50, µM; shares compounds with MPTP inh; in the data active = IC50 below about 20 µM
MPTP cs DR = MPTP inhibitor counter-screen activity, dose response; IC50, µM; isolated mitochondria counterscreen, fluorescence read-out; shares compounds with MPTP inh; 780 tested, 49% active; in the data active = IC50 below about 80 µM
Large screens that a line does not name were inactive (follow-up assays come after a bar, where shown); ! = not active in a repeat. Hits are enriched below; roughly 4.7% of the tested compounds scored in any of these assays.

Cc1cccc(C(=O)N/N=C/c2ccc(OC3CSC3)cc2)c1	none
C[C@@H](CN1CCC[C@H]1CN1C(N)=NC[C@@H]1Cc1ccccc1)N1C[C@@H](Cc2ccccc2)N(CCc2ccc(Cl)c(Cl)c2)C1=N	MPTP inh 74.3 (no result: ADAM17 inh, ADAM10 inh) | Rh123 counter inactive
O=C(Nc1cc(Sc2ccccn2)cc([N+](=O)[O-])c1)c1cccc(F)c1	ADAM17 inh 11, MPTP inh 97 | Rh123 counter 70
O=S(=O)(N[C@H]1C[C@@H](NS(=O)(=O)OCC(Cl)(Cl)Cl)C2CCCCC21)OCC(Cl)(Cl)Cl (some centres not stated)	GRIN3A LBD mod 18.4, MPTP inh 64.4 | Rh123 counter 91.2
S=C(NCc1ccc(Cl)cc1Cl)Nc1ccccc1	GRIN3A LBD mod 13, MPTP inh 95 | Rh123 counter 95
CCOC(=O)COn1c(-c2cccc(Cl)c2)nc2ccc([N+](=O)[O-])cc21	SKN-1 block 38, MPTP inh 57 | Rh123 counter 81
Fc1ccc(NC(=S)Nc2cccc3ccccc23)cc1	none
CCCCNc1nc2ccccc2n1CC(=O)Nc1ccc2c(c1)OCCO2	none (no result: MT1-MMP act inh, SKN-1 block, MPTP inh)
Cc1ccc(S(=O)(=O)N2CCCC(C(=O)NC3=NCCS3)C2)cc1 (configuration not stated)	MPTP inh 70.0 | Rh123 counter inactive | MPTP swell DR inactive | MPTP cs DR inactive
O=C(Cc1ccc(S(=O)(=O)N2CCOCC2)s1)Nc1ccccc1Br	none
Cc1[nH]c(=O)nc(SCc2cccc(Cl)c2)c1C#N	none
CCCCNC(=S)N/N=C/c1ccccc1F	none
O=[N+]([O-])c1cc(Br)cc(C=Nc2ccc3c(c2)OCO3)c1O	MPTP inh 74.6 | Rh123 counter 52.1
N#C/C(=C(/O)c1cccc(F)c1)c1nc2ccccc2s1	MPTP inh 86.9 | Rh123 counter 85.9
CCCCSc1nc2c(c(=O)[nH]c(=O)n2C)n1CCc1ccccc1	none
Cc1ccc(/C=N/NC(=O)CCSc2ccccc2)cc1	none
CCc1nnc(NC(=O)c2ccc(-c3ccc(C(C)=O)cc3)o2)s1	none
O=C1/C(=C/c2ccc(O)cc2)SC(=S)N1CC1CCCO1 (configuration not stated)	MPTP inh 60 | Rh123 counter 70
C/C(=N\NC(=O)c1cc(Cl)ccc1O)c1ccc(Br)s1	MPTP inh 94.2 | Rh123 counter inactive | MPTP swell DR 4.7 | MPTP cs DR <2.5
c1ccc(-c2cc3ccccc3[nH]2)cc1	none
C=CCCc1ccc(C#N)c(SCc2c(C(=O)OCC)c3cc(OC(C)=O)c(Br)cc3n2C)n1	MPTP inh 71 (no result: ADAM17 inh, ADAM10 inh) | Rh123 counter 76
CC1(C)SC(=S)N(NC(=O)Nc2cccc3ccccc23)C1N(O)C(=O)Nc1ccccc1 (configuration not stated)	GRIN3A LBD mod 23.2, MPTP inh 94.9 | Rh123 counter 73.7
S=C(NCCCc1ccccc1)Nc1ccccc1Cl	GRIN3A LBD mod 17.6, MPTP inh 86.2 | Rh123 counter 99.8
CNC(=S)N1N=C(c2ccc(Br)cc2)CC1c1ccc(N(C)C)cc1 (configuration not stated)	none
CN1N=C(C(=O)NC2CCCc3c2cnn3-c2ccc(F)cc2F)CCC1=O (configuration not stated)	none
Fc1ccc(CN2CCN3CCCC3C2C2CCCCC2)cc1F (configuration not stated)	MPTP inh 56 | Rh123 counter inactive | MPTP swell DR 16 | MPTP cs DR inactive
CN1/C(=C/c2cc[n+](C)c3ccccc23)C=Cc2ccccc21	MT1-MMP act inh 64, MPTP inh 75 (no result: ADAM17 inh, ADAM10 inh) | Rh123 counter 59
CCCn1c(=N)n(CCOc2ccc(OC)cc2)c2ccccc21	MPTP inh 54 | Rh123 counter inactive | MPTP swell DR 8.8 | MPTP cs DR 23
CC(C)CNC(=O)Nc1ccc(F)c(Cl)c1	none
COc1ccc(-c2sc(NC(C)=O)nc2-c2ccccc2)cc1	none
O=C(CSc1nc2cc(Cl)c(Cl)cc2[nH]1)c1ccc2c(c1)OCO2	GRIN3A LBD mod 17, MPTP inh 78 | Rh123 counter 73
Cc1ccc2sc(N(CCCN(C)C)C(=O)c3ccc(S(=O)(=O)N(C)Cc4ccccc4)cc3)nc2c1C	MPTP inh 71 | Rh123 counter inactive
O=c1c(Cc2ccccc2)c(O)c2cccc3c4c(n1c23)CCCC4	MPTP inh 66.0 | Rh123 counter 79.6
COc1ccc(O)c(C(=O)c2cc(C#N)c(=O)n(Cc3ccccc3)c2)c1	none
COCCNCCCOc1ccc(Cl)cc1Br	none
O=[N+]([O-])c1ccc(N/N=C2\CC3CC=CC23)c([N+](=O)[O-])c1 (configuration not stated)	MPTP inh 91.8 | Rh123 counter 75.1
Cc1nc2c(-c3ccccc3)c(C)nn2c(C)c1CCC(=O)NCc1ccco1	none
O=c1cc(CO)oc(C(Nc2ccccn2)c2ccc(C(F)(F)F)cc2)c1O (configuration not stated)	MPTP inh 68 | Rh123 counter inactive | MPTP swell DR 11 | MPTP cs DR inactive
O=C(NCc1ccccc1Cl)C1CCN(S(=O)(=O)c2cccs2)CC1	none
CC1=C(C)CC(C(=O)Nc2ccc(C(=O)N3CCOCC3)cc2)C(C(=O)O)C1 (configuration not stated)	none
CCOc1ccc(NC(=O)CN2CCCC2c2cccs2)cc1S(=O)(=O)N1CCCC1 (configuration not stated)	none
C[C@@H]1CN([C@H](C)CO)C(=O)CCCn2nncc2CO[C@@H]1CN(C)C(=O)NC1CCCCC1	none (no result: GRIN3A LBD mod)
C/C(=N\NS(=O)(=O)c1ccccc1)c1cc(Cl)cc(Cl)c1O	MPTP inh 61.9 | Rh123 counter 75.2
COc1ccc(-c2coc3c(C(=O)NCc4ccc(OC)c(OC)c4)cccc23)c(C)c1	MPTP inh 98 (no result: GRIN3A LBD mod) | Rh123 counter 102
CCOc1ccc(CCN2C(=S)N([C@@H](CC(C)C)CN3CCC[C@@H]3CN3C(=S)NC[C@@H]3CC(C)C)C[C@@H]2Cc2ccc(O)cc2)cc1	none (no result: GRIN3A LBD mod)
COc1ccc(C2=NN(c3ccc(C(=O)O)cc3)C(c3ccc(OC)c(OC)c3)C2)cc1 (configuration not stated)	none
CCN(CC)S(=O)(=O)c1cc(C)ccc1NC(=S)Nc1cccnc1	MPTP inh 53 | Rh123 counter 88
Cc1cc(/C=C2/SC(=S)N(c3cccc(C(F)(F)F)c3)C2=O)c(C)n1-c1cccnc1	MPTP inh 104.7 (no result: ADAM17 inh, ADAM10 inh) | Rh123 counter 86.8
C[C@@H]1CN([C@H](C)CO)C(=O)CCCn2cc(nn2)CO[C@H]1CN(C)C(=O)OCc1ccccc1	none (no result: GRIN3A LBD mod)
C#CCC1c2ccccc2CCN1CC=C (configuration not stated)	none (no result: MT1-MMP act inh, GRIN3A LBD mod, SKN-1 block, MPTP inh)
COc1ccccc1/C=C/CN1CCC(n2nccc2NC(=O)CCc2ccccc2)CC1	MPTP inh 73.6 | Rh123 counter 108.6
